# Measured values pooled from the literature.
# Lines come from different studies, so protocols differ.
# Effect on: metabolic stability
# Species: human
Structure (SMILES),test system,conditions,half-life
Cc1[nH]c(C)c(S(=O)(=O)Nc2ccc(C(F)(F)F)c(Cl)c2)c1C(=O)N1CCC(F)(F)C1,liver microsomes,,10.2 min
CCN(CC)CCNC(=O)c1c(C)[nH]c(/C=C2\C(=O)Nc3ccc(F)cc32)c1C,liver microsomes,1 µM,24.3 min
O=C1CCC(N2Cc3cc(C4CCN(Cc5ccccc5)CC4)ccc3C2=O)C(=O)N1 (stereo not shown),liver microsomes,1 µM,> 60 min
Cc1ccc2[nH]c(=S)n(Cc3cccnc3)c(=O)c2c1,liver microsomes,"1 µM, pH 7.4",10.6 min
O=c1c2c([nH]c3ccc(Oc4ccc(OC(F)(F)F)cc4)cc13)CCCC2,liver microsomes,"1 µM, pH 7.4",25.1 min
Nc1nnc(-c2ccccc2O)cc1N1CCN(Cc2ccc(N3CCN(CCOc4cccc5c4C(=O)N(C4CCC(=O)NC4=O)C5=O)CC3)c(F)c2)CC1 (stereo not shown),liver microsomes,1 mM,35 min
O=c1c2ccc(Oc3ccccc3OC(F)(F)F)cc2[nH]c2cc(Cl)cc(F)c12,liver microsomes,"1 µM, pH 7.4",> 60 min
CCN(CC)CCNC(=O)c1c(C)[nH]c(/C=C2\C(=O)Nc3ccc(F)cc32)c1C,liver microsomes,"1 µM, pH 7.4",27.5 min
OCc1ccc(-c2nn(Cc3ccccc3)c3ccccc23)o1,liver microsomes,,7 min
O=c1c2cc(Cl)c(CO)cc2[nH]c(=S)n1Cc1cccnc1,liver microsomes,"1 µM, pH 7.4",57.1 min
CCCCCCCCCCCCCCCC(=O)NCCOC(=O)C[C@@H](CN)CC(C)C,liver microsomes,"1 µM, pH 7.4",60.3 min
O=c1c2c([nH]c3cccc(Oc4ccc(OC(F)(F)F)cc4)c13)CCCC2,liver microsomes,"1 µM, pH 7.4",12.7 min
Cc1ncsc1-c1ccc([C@H](CC(=O)N2CC3(C2)CN(c2ccc(C#Cc4ccc(C(=O)N5CCC(n6cc(-c7ccc8c(c7)CCN8C(=O)Cc7cccc(OC(F)(F)F)c7)c7c(N)ncnc76)CC5)cc4)cn2)C3)NC(=O)[C@@H]2C[C@@H](O)CN2C(=O)[C@@H](NC(=O)C2(F)CC2)C(C)(C)C)cc1,hepatocytes,1 µM,> 120 min
O=c1c2c([nH]c3cc(Oc4ccc(OC(F)(F)F)cc4)ccc13)CCCC2,liver microsomes,"1 µM, pH 7.4",26.8 min
CONC(=O)c1cccc2c1cc(C)n2-c1nc2c(c(NCc3ccccc3)n1)CCCN2,liver microsomes,"1 µM, pH 7.4",13.3 min
CCOc1ccc(Nc2c3c(nc4ccccc24)CCC3)cc1,liver microsomes,0.5 µM,47 min
O=c1c2ccccc2[nH]c2cc(Oc3ccc(OC(F)(F)F)cc3)ccc12,liver microsomes,"1 µM, pH 7.4",> 60 min
CC(C)NCC(O)COc1cccc2ccccc12 (racemic),liver microsomes,"2 µM, pH 7.4",68.2 min
C=CCn1c(=O)c2cnc(Nc3ccc(N4CCN(C)CC4)cc3)nc2n1-c1ccc2c(n1)[C@@](O)(CC)CC2,liver microsomes,,23 min
Cc1[nH]c(C)c(S(=O)(=O)Nc2ccc(C(F)(F)F)c(Cl)c2Cl)c1C(=O)N1CCC(F)(F)C1,liver microsomes,,94 min
NCc1ccc(-c2nn(Cc3ccccc3)c3ccccc23)o1,liver microsomes,,34 min
CCCCN(CCCC)CCCOc1ccc2c(=O)c3c([nH]c2c1)CCCC3,liver microsomes,"1 µM, pH 7.4",15.1 min
CC(C)C(=O)OCc1cc2[nH]c(=S)n(Cc3cccnc3)c(=O)c2cc1Cl,liver microsomes,"1 µM, pH 7.4",< 5 min
CN1CCC(Oc2ccc3c(=O)c4c(F)cc(Cl)cc4[nH]c3c2)CC1,liver microsomes,"1 µM, pH 7.4",55.7 min
O=c1c2cc(Cl)ccc2[nH]c(=S)n1Cc1cccnc1,liver microsomes,"1 µM, pH 7.4",> 186 min
O=C1c2ccccc2C(=O)N1CCCN1CCN(C(c2ccc(F)cc2)c2ccc(F)cc2)CC1,liver microsomes,100 ng/mL,10.2 min
O=c1c2c([nH]c3ccc(F)c(Oc4ccc(OC(F)(F)F)cc4)c13)CCCC2,liver microsomes,"1 µM, pH 7.4",14.9 min
O=C(N1CCCCC1)C12CC(c3ccccc3)(C1)C2,liver microsomes,"2 µM, pH 7.4",70.2 min
